Series [1] relates to U-937. Briefly: Induction of apoptosis in p53 null human U937 cells assessed as caspase 3 cleavage at 2 uM after 24 hrs in presence of SAHA by Western blot analysis. In kind it is functional, cell-based. A digest of the protocol: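 U937 cells exposed for 24 h. Lysates with protease/phosphatase inhibitors were separated by SDS-PAGE, transferred to PVDF and probed for PARP and cleaved caspase-3, with β-actin as loading control.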
For orientation: In western blotting, separated proteins are transferred to a membrane and probed.

The subject of another series is OCI-AML-3. Briefly: Antiproliferative activity against human OCI-AML3 cells after 72 hrs by MTT assay. Type of series: functional, cell-based. Conditions: OCI-AML-3, 72 h.
The nature of series [2]: Antiproliferative activity against human CMS cells after 72 hrs by MTT assay. Type of series: functional, cell-based. A digest of the protocol: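 AML cell lines grown in RPMI 1640 with 10% FBS (20% for MOLM-13), 2 mM L-glutamine and penicillin/streptomycin at 37 °C, 5% CO2. Ara-C-resistant HL-60 and CMK sublines came from stepwise cytarabine selection and were kept in 600 nM or 300 nM cytarabine respectively. Cells were treated 72 h. MTT 0.05 mg/mL, 3 h at 37 °C, DMSO solubilization, absorbance at 570 nm. IC50 given ± SEM.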
(In general: Tetrazolium assays rely on reduction of a dye to a coloured formazan, in cell work by metabolically active cells.)

The test system of series [3] is CMK. Briefly: Antiproliferative activity against human CMK cells after 72 hrs by MTT assay. In kind it is functional, cell-based.
A short description of series [4]: Antiproliferative activity against human CMY cells after 72 hrs by MTT assay. Type of series: functional, cell-based.
Series [5] has as its system U-937. The experiment in a line: Antiproliferative activity against p53 null human U937 cells after 72 hrs by MTT assay. Type of series: functional, cell-based. Conditions: U-937, 72 h.
A further series relates to MV4-11. The experiment in a line: Antiproliferative activity against human MV4-11 cells after 72 hrs by MTT assay. Type of series: functional, cell-based. Conditions: MV4-11, 72 h.
In series [6] the test system is MOLM-13. The experiment in a line: Antiproliferative activity against human MOLM13 cells harboring wild type p53/FLT3-ITD mutant after 72 hrs by MTT assay. Type of series: functional, cell-based. Conditions: MOLM-13, 72 h.
Series [7] has as its system HL-60. Briefly: Antiproliferative activity against human HL60 cells after 72 hrs by MTT assay. Type of series: functional, cell-based. Conditions: HL-60, 72 h.
For series [8], the system named is HL-60. Briefly: Antiproliferative activity against Ara-C resistant human HL60 cells after 72 hrs by MTT assay. Type of series: functional, cell-based. Conditions: HL-60, 72 h.
Series [9] relates to CMK. Briefly: Antiproliferative activity against Ara-C resistant human CMK cells after 72 hrs by MTT assay. Type of series: functional, cell-based.
A further series deals with MCF-10A. Briefly: Cytotoxicity against human MCF10A cells assessed as decrease in cell viability at 0.5 to 5 uM after 24 hrs by MTT assay. In kind it is cell-based. A digest of the protocol:
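MCF-10A (DMEM/F12, 5% horse serum, hydrocortisone, cholera toxin, insulin, EGF) and U937 (RPMI 1640, 10% FBS) were exposed to 0.5–5 μM, alone or PL+SAHA 1:1, for 24 h. MTT 0.05 mg/mL, 3 h at 37 °C, DMSO solubilization, A570. Viability given as mean ± SD of four to six independent experiments. DMSO <0.1% vehicle control.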

Series [10] concerns U-937. Briefly: Induction of apoptosis in p53 null human U937 cells at 2 uM preincubated with NAC for 3 hrs followed by compound addition measured after 24 hrs by annexin V-FITC/PI staining based flow cytometry. In kind it is functional, cell-based. A digest of the protocol: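 U937 cells preincubated 3 h with 3 mM NAC or vehicle and washed with PBS to remove excess NAC. Then drug alone or with SAHA for 24 h. Apoptosis scored as % Annexin V+ by Annexin V-FITC/PI flow cytometry; vehicle DMSO < 0.1% v/v.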
For orientation: A flow cytometer gives signals particle by particle.

Series [11] concerns U-937. The experiment in a line: Induction of DNA damage in p53 null human U937 cells at 2 uM after 20 hrs by SYBR gold staining based alkaline comet assay. In kind it is functional, cell-based. A digest of the protocol:
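U937 cells treated 20 h with SAHA and PL alone or combined (16 h for hybrids). Alkaline single-cell gel electrophoresis, SYBR Gold staining, microscopy. Median % DNA in tail from 4 replicate gels ± s.e.m.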

Series [12] relates to U-937. Briefly: Induction of DNA damage in p53 null human U937 cells assessed as increase in gammaH2AX expression level by measuring ratio of gammaH2AX to beta-actin level at 2 uM after 24 hrs by Western blot analysis relative to control. In kind it is functional. A digest of the protocol:
(§1)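 U937 cells treated 24 h, alone or PL+SAHA. Whole-cell lysates (protease/phosphatase inhibitors) immunoblotted for γH2AX, CHK1, RAD51, Bim and XIAP. Band densitometry normalised to β-actin, then expressed as fold change relative to the untreated control.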

Series [13] concerns U-937. Briefly: Induction of DNA damage in p53 null human U937 cells assessed as decrease in CHK1 expression level by measuring ratio of CHK1 to beta-actin level at 2 uM after 24 hrs by Western blot analysis relative to control. Type of series: functional. A digest of the protocol:
as §1

The test system of series [14] is U-937. Briefly: Effect on SAHA-induced DNA damage in p53 null human U937 cells assessed as decrease in CHK1 expression level by measuring ratio of CHK1 to beta-actin level at 2 uM after 24 hrs by Western blot analysis relative to control. In kind it is functional. A digest of the protocol:
as §1

For series [15], the system named is U-937. Briefly: Induction of apoptosis in p53 null human U937 cells assessed as increase in Bim EL expression level by measuring ratio of Bim EL to beta-actin level at 2 uM after 24 hrs by Western blot analysis relative to control. Type of series: functional. A digest of the protocol: as §1
Series [16] relates to U-937. The experiment in a line: Induction of apoptosis in p53 null human U937 cells assessed as decrease in XIAP expression level by measuring ratio of XIAP to beta-actin level at 2 uM after 24 hrs by Western blot analysis relative to control. Type of series: functional. A digest of the protocol: as §1
The species named for another series is Homo sapiens. Conditions: at 1 µM.
In series [17] the test system is U-937. The experiment in a line: Induction of apoptosis in p53 null human U937 cells at 4 uM after 24 hrs by annexin V-FITC/PI staining based flow cytometry. In kind it is functional. A digest of the protocol:
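Human U937 AML cells (p53 null) in RPMI 1640 with 10% FBS, 2 mM L-glutamine, penicillin/streptomycin, 37 °C, 5% CO2. Exposed 24 h to compound alone or with SAHA; vehicle DMSO < 0.1% v/v. Annexin V-FITC/PI staining and flow cytometry, reported as % Annexin V+ cells. Three independent experiments in triplicate; one representative shown. EC50 taken as concentration giving 50% Annexin V+ cells versus vehicle.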

The subject of series [18] is MOLM-13. The experiment in a line: Induction of apoptosis in human MOLM13 cells harboring wild type p53/FLT3-ITD mutant at 1 uM after 24 hrs by annexin V-FITC/PI staining based flow cytometry. Type of series: functional. A digest of the protocol: (§2)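 Cells treated 24 h, single agents or SAHA+PL at 1:1 (each drug at the stated concentration). Annexin V-FITC/PI kit staining, then flow cytometry, reported as % Annexin V+ cells. Three independent experiments in triplicate, with data from one representative experiment. DMSO <0.1% vehicle control.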

For series [19], the system named is MOLM-13. The experiment in a line: Induction of apoptosis in human MOLM13 cells harboring wild type p53/FLT3-ITD mutant at 2 uM after 24 hrs by annexin V-FITC/PI staining based flow cytometry. Type of series: functional. A digest of the protocol:
as §2

The subject of series [20] is U-937. The experiment in a line: Induction of apoptosis in p53 null human U937 cells at 0.25 uM after 24 hrs by annexin V-FITC/PI staining based flow cytometry. In kind it is functional. A digest of the protocol:
as §2

A short description of series [21]: Chemical stability of the compound in pH 7.4 phosphate buffer at 50 uM incubated up to 4 hrs in presence of GSH by HPLC analysis. Conditions: pH 7.4, 4 h. Type of series: physicochemical. A digest of the protocol:
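Compound at 50 μM incubated with or without 5 mM GSH in phosphate buffer pH 7.4 at 37 °C for up to 4 h. Mixtures analysed by HPLC with water/0.1% formic acid/10% methanol versus 0.1% formic acid in acetonitrile, 0.5 mL/min, 10–80% B gradient over 18 min.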

Molecules are shown by their SMILES. The source made the active and inactive calls. The calls are words filed in the database; no cut-off is given here.

Take `COc1cc(/C=C/C(=O)N2CCC=CC2=O)cc(OC)c1OC` [PIPLARTINE]: the result in the series with U-937 [1] was Active. Besides, the half-maximal inhibitory concentration (IC50) with OCI-AML-3 turned out to be 1.87 µM; in series [2], 3.1 µM; with CMK [3], 2.81 µM; in series [4] it was 1.62 µM; with U-937 [5], 2.17 µM; in the series on MV4-11, 1.44 µM. The half-inhibitory concentration (IC50) in the series on MOLM-13 [6] is 1.84 µM; in the series on HL-60 [7], 1.78 µM; in the series with HL-60 [8], 2.25 µM; with CMK [9] it was 1.91 µM. Moreover, the Activity entry in the series with MCF-10A was “Non-Toxic”. For the same compound, the result in the series with U-937 [10] and in the series on U-937 [11] was inactive. The Ratio with U-937 [12] stood at 1; in the series on U-937 [13] it was 1; with U-937 [14], 0.8; in the series on U-937 [15] it was 1; with U-937 [16], 1. Also, the inhibition entry in the series filed under Homo sapiens is “inactive”.

Regarding `COc1cc(/C=C/C(=O)N2CCC=CC2=O)cc(OC)c1OCCCCCCC(=O)NO`, the Activity in the series with U-937 [17] is 88.5%; in the series with MOLM-13 [18], 24.6%; with MOLM-13 [19], 65.9%; in the series on MCF-10A, “Non-Toxic”. The IC50 in the series with OCI-AML-3 amounted to 0.615 µM; in [2] it was 0.385 µM; in the series on CMK [3], 0.256 µM; in series [4], 0.185 µM; in the series on U-937 [5] it was 0.498 µM; in the series on MV4-11 it was 0.23 µM. Besides, the IC50 with MOLM-13 [6] was 0.454 µM; in the series with HL-60 [7], 0.357 µM; with HL-60 [8], 0.692 µM; in the series with CMK [9], 0.215 µM. Moreover, the outcome with U-937 [20] and in the series on U-937 [10] was inactive. For the same compound, the Stability result in series [21] is listed as “Stable”. Besides, the outcome with U-937 [11] was Active. The Ratio is recorded as 4.5 in the series with U-937 [12], 0.7 in the series on U-937 [13], 1.8 in the series on U-937 [15] and 0.6 in the series on U-937 [16]. Moreover, the inhibition result in the series filed under Homo sapiens is “Active”.

For orientation: IC50 means the midpoint of a concentration-inhibition curve.

These data come from ChEMBL document CHEMBL4000155, “Synthesis and Antileukemic Activities of Piperlongumine and HDAC Inhibitor Hybrids against Acute Myeloid Leukemia Cells” (J Med Chem, 2016).
